According to PubChem BioAssay:
Active and inactive are the calls of the source. Rule as the data show it, unless noted: active = inhibition above about 30%; inactive = the rest.

Legend:
[1] = Her2 expression decrease, cell viability multiplex – SKBR3 breast tumor cells, AlphaScreen, ATP viability, primary screen (AID 461;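 active = Her2 level under about 52% in both replicate screens, with viability over 70% of control, limit read from the data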;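 as to Her2 level: lower value means less Her2 protein in the cells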;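 as to viability: percent of carrier control wells set as 100% viability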); settings: SKBR3 Her2 protein level, 18-24 h, measured here: SKBR3 viability, ATP luminescence, at 10 µM
[2] = molecular target: Receptor tyrosine-protein kinase erbB-2 (Homo sapiens) (UniProt P04626); experiment: as above; settings: 18-24 h, at 10 µM, stronger effect = lower value
[3] = reduced viability of SK-BR-3 breast cancer cells – cell-based, 24 h, human, pilot screen (AID 572;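 active = viability at or below 10% of carrier control in both of two separate runs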;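 also: compound exposure lasted between 18 and 24 h rather than exactly 24 h; 100% = carrier-treated control wells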); settings: SK-BR-3 viability, CellTiter-Glo luminescence, at 10 µM, stronger effect = lower value
[4] = HUVEC growth inhibition – cell-based, human, primary screen (AID 575;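 active = viability at or below 30% in both replicate assays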;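 also: 100% = median of untreated cell wells with 0.1% DMSO on each plate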); settings: HUVEC proliferation, CellTiter-Glo luminescence, 72 h; at 10 µM; stronger effect = lower value
Summary of the method: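 Material: primary human umbilical vein endothelial cells / Schedule: 72 h exposure, 37 °C, 5% CO2, 30 min RT equilibration / Signal: ATP-based CellTiter-Glo luminescent read / Read-out basis: percent of median DMSO-control luminescence / Control set: 32 DMSO-only cell-control wells (high), 32 MePR drug-control wells (low) per plate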

[5] = H69AR cell proliferation blockers – human, duplicate replicates, primary screen (AID 580;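 active = viability at or under a set limit in both replicates, limit being median viability minus 3 SD, cut at about 48% in these data, passing the limit was not always enough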;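 also: 100% = mean luminescence of untreated wells and 0% = no signal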); settings: H69AR lung tumor cells viability, ATP luminescence, 72 h; at 10 µM; stronger effect = lower value
[6] = MRP1 drug-resistance reversers in H69AR cells – cell-based, doxorubicin co-treatment, pilot screen (AID 601;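 active = viability loss from added drug above about 55%, and viability with drug at most 40%, in both replicates, limit read from the data, passing the limit was not always enough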); settings: CellTiter-Glo, 72 h, at 10 µM; for differential viability (reversal): stronger effect = higher value
[7] = yeast transport mutant growth inhibition pilot in 384-well plates, post-Golgi transport modulator project (AID 636; in the data active = inhibition above about 31%); settings: absorbance 615 nm, about 18 h, stronger effect = higher value
[8] = growth suppression of yeast trafficking mutant, preliminary HTS, modulators of trafficking downstream of Golgi apparatus project, 1536-format plate, OD 615 nm (AID 637); settings: yeast transport mutant growth, absorbance 615 nm, 18 h; stronger effect = higher value
[9] = H69AR cells + 2 uM doxorubicin, measured here: viability with 2 uM doxorubicin, stronger effect = lower value
[10] = H69AR cells, compound alone cytotoxicity

Chain of Receptor tyrosine-protein kinase erbB-2 (Homo sapiens) (P04626 whole entry, looked up): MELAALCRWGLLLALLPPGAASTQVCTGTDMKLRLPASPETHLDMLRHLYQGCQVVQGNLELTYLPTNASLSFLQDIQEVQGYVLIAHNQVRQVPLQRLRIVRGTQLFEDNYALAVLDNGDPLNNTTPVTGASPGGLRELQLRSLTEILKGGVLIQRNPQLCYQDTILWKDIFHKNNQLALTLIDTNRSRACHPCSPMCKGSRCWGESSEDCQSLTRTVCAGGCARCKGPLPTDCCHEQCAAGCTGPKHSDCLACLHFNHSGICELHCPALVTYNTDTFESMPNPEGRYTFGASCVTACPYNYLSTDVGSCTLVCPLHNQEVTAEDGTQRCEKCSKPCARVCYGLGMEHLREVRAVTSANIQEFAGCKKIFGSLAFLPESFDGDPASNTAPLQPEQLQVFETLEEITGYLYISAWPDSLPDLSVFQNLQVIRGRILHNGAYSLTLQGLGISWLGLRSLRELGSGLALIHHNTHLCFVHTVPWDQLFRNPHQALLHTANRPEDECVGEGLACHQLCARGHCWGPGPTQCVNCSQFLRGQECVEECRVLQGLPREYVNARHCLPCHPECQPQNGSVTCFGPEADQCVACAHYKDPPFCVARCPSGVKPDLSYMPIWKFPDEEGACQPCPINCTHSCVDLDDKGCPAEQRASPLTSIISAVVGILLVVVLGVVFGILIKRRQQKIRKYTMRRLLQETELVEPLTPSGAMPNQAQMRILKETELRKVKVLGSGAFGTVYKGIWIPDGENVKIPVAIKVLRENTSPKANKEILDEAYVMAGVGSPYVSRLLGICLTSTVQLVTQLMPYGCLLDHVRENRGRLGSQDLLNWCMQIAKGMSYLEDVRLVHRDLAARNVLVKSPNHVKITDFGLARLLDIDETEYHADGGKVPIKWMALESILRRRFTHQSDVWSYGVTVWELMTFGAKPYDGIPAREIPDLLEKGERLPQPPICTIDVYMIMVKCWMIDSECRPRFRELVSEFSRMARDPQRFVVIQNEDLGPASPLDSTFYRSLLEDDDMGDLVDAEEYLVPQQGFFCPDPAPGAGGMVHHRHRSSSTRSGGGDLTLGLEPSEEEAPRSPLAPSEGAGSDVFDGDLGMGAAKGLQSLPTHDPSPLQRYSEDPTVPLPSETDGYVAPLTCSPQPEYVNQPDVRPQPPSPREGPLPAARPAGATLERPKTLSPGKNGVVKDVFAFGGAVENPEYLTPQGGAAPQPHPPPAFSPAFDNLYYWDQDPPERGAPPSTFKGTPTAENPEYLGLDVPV

Compound: COCCN(C(=O)CNC(=O)c1ccco1)C(C(=O)NC1CCCCC1)c1cccc(OC)c1 (stereo not given)
- viability [1]: 96%
- Her2 level [2]: 103% (inactive)
- viability [3]: 96% (inactive)
- viability [4]: 88.1% (inactive)
- viability [5]: 102% (inactive)
- differential viability (reversal) ([6]; H69AR cells + 2 uM doxorubicin): 12.6% (inactive)
- viability [6, 9]: 89.6%
- viability [6, 10]: 102%
- inhibition [7]: -1.3% (inactive)
- inhibition [8]: -1.17% (inactive)

Compound: O=C(COc1ccccc1Cl)OCC(=O)N1CCN(S(=O)(=O)c2ccccc2)CC1
- viability [1]: 101%
- Her2 level [2]: 85% (inactive)
- viability [3]: 101% (inactive)
- viability [4]: 89.4% (inactive)
- viability [5]: 87.4% (inactive)
- differential viability (reversal) ([6]; H69AR cells + 2 uM doxorubicin): -1.84% (inactive)
- viability [6, 9]: 89.2%
- viability [6, 10]: 87.4%
- inhibition [7]: -6.13% (inactive)
- inhibition [8]: -2.79% (inactive)

Compound: CCN(CC)C(=O)c1sc2nc(-c3cccs3)cc(-c3cccs3)c2c1N
- viability [1]: 102%
- Her2 level [2]: 88.5% (inactive)
- viability [3]: 102% (inactive)
- viability [4]: 76.2% (inactive)
- viability [5]: 71.8% (inactive)
- differential viability (reversal) ([6]; H69AR cells + 2 uM doxorubicin): -12.7% (inactive)
- viability [6, 9]: 84.5%
- viability [6, 10]: 71.8%
- inhibition [7]: -4.67% (inactive)
- inhibition [8]: 21% (inactive)

Compound: CN(C)c1ccc(C=Nc2ccc(N(C)C)cc2)cc1
- viability [1]: 104%
- Her2 level [2]: 94% (inactive)
- viability [3]: 104% (inactive)
- viability [4]: 74.2% (inactive)
- viability [5]: 70.4% (inactive)
- differential viability (reversal) ([6]; H69AR cells + 2 uM doxorubicin): -7.71% (inactive)
- viability [6, 9]: 78.1%
- viability [6, 10]: 70.4%
- inhibition [7]: -6.22% (inactive)
- inhibition [8]: -6.23% (inactive)

Compound: O=c1oc2ccccc2c(N2CCCCC2)c1CN1CCCCC1
- viability [1]: 86%
- Her2 level [2]: 99% (inactive)
- viability [3]: 86% (inactive)
- viability [4]: 86.2% (inactive)
- viability [5]: 82.5% (inactive)
- differential viability (reversal) ([6]; H69AR cells + 2 uM doxorubicin): -0.775% (inactive)
- viability [6, 9]: 83.3%
- viability [6, 10]: 82.5%
- inhibition [7]: -1.05% (inactive)
- inhibition [8]: -4.03% (inactive)

Compound: CCOC(=O)N1CCN(Cc2nc3c(c(=O)[nH]c(=O)n3C)n2Cc2cc(C)ccc2C)CC1
- viability [1]: 102%
- Her2 level [2]: 105% (inactive)
- viability [3]: 102% (inactive)
- viability [4]: 112% (inactive)
- viability [5]: 96.1% (inactive)
- differential viability (reversal) ([6]; H69AR cells + 2 uM doxorubicin): 7.95% (inactive)
- viability [6, 9]: 88.1%
- viability [6, 10]: 96.1%
- inhibition [7]: -2.27% (inactive)
- inhibition [8]: 0.32% (inactive)

Compound: O=C(Nc1ccc2c(c1)OCO2)c1ccc(Br)c(S(=O)(=O)N2CCCC2)c1
- viability [1]: 98.5%
- Her2 level [2]: 80.5% (inactive)
- viability [3]: 98.5% (inactive)
- viability [4]: 58% (inactive)
- viability [5]: 94% (inactive)
- differential viability (reversal) ([6]; H69AR cells + 2 uM doxorubicin): 1.82% (inactive)
- viability [6, 9]: 92.2%
- viability [6, 10]: 94%
- inhibition [7]: -1.32% (inactive)
- inhibition [8]: -0.16% (inactive)

Compound: CN(C1CCCCC1)S(=O)(=O)c1ccc(S(=O)(=O)N2CCCC2)cc1
- viability [1]: 84.5%
- Her2 level [2]: 92% (inactive)
- viability [3]: 84.5% (inactive)
- viability [4]: 78.3% (inactive)
- viability [5]: 78.5% (inactive)
- differential viability (reversal) ([6]; H69AR cells + 2 uM doxorubicin): -19.2% (inactive)
- viability [6, 9]: 97.7%
- viability [6, 10]: 78.5%
- inhibition [7]: -0.13% (inactive)
- inhibition [8]: -4.92% (inactive)

Compound: CCOc1ccc2oc(-c3ccccc3)c(C(=O)N3CCN(CCO)CC3)c2c1
- viability [1]: 97.5%
- Her2 level [2]: 83% (inactive)
- viability [3]: 97.5% (inactive)
- viability [4]: 74.3% (inactive)
- viability [5]: 72.9% (inactive)
- differential viability (reversal) ([6]; H69AR cells + 2 uM doxorubicin): 3.36% (inactive)
- viability [6, 9]: 69.6%
- viability [6, 10]: 72.9%
- inhibition [7]: -4.42% (inactive)
- inhibition [8]: 0% (inactive)

Compound: CCC(C(=O)Nc1ncccn1)(C(F)(F)F)C(F)(F)F
- viability [1]: 86.5%
- Her2 level [2]: 99% (inactive)
- viability [3]: 86.5% (inactive)
- viability [4]: 95.7% (inactive)
- viability [5]: 103% (inactive)
- differential viability (reversal) ([6]; H69AR cells + 2 uM doxorubicin): 8.62% (inactive)
- viability [6, 9]: 94.6%
- viability [6, 10]: 103%
- inhibition [7]: 0.27% (inactive)
- inhibition [8]: 0.82% (inactive)

Compound: Cc1ccc(C2/C(=C(/O)c3cnn(-c4ccccc4)c3C)C(=O)C(=O)N2CCN2CCOCC2)o1 (stereo not given)
- viability [1]: 77.5%
- Her2 level [2]: 79% (inactive)
- viability [3]: 77.5% (inactive)
- viability [4]: 112% (inactive)
- viability [5]: 85% (inactive)
- differential viability (reversal) ([6]; H69AR cells + 2 uM doxorubicin): 7.89% (inactive)
- viability [6, 9]: 77.1%
- viability [6, 10]: 85%
- inhibition [7]: -4.61% (inactive)
- inhibition [8]: -1.09% (inactive)

Compound: CCCOC(=O)/C(C(N)=NCc1ccccc1)=C(\O)OCCC
- viability [1]: 82%
- Her2 level [2]: 95% (inactive)
- viability [3]: 82% (inactive)
- viability [4]: 82.6% (inactive)
- viability [5]: 88.8% (inactive)
- differential viability (reversal) ([6]; H69AR cells + 2 uM doxorubicin): -4.66% (inactive)
- viability [6, 9]: 93.4%
- viability [6, 10]: 88.8%
- inhibition [7]: 1.3% (inactive)
- inhibition [8]: -2.79% (inactive)

Compound: CCOc1ccc(OCC)c2sc(C)nc12
- viability [1]: 107%
- Her2 level [2]: 94% (inactive)
- viability [3]: 107% (inactive)
- viability [4]: 102% (inactive)
- viability [5]: 99.5% (inactive)
- differential viability (reversal) ([6]; H69AR cells + 2 uM doxorubicin): 12.4% (inactive)
- viability [6, 9]: 87.1%
- viability [6, 10]: 99.5%
- inhibition [7]: 0.79% (inactive)
- inhibition [8]: 1.48% (inactive)

Compound: CCn1c(CNc2ccc(C)cc2)nnc1SCC(=O)NCc1ccccc1
- viability [1]: 89%
- Her2 level [2]: 100% (inactive)
- viability [3]: 89% (inactive)
- viability [4]: 91.1% (inactive)
- viability [5]: 86.6% (inactive)
- differential viability (reversal) ([6]; H69AR cells + 2 uM doxorubicin): -0.975% (inactive)
- viability [6, 9]: 87.6%
- viability [6, 10]: 86.6%
- inhibition [7]: 0.13% (inactive)
- inhibition [8]: 3.93% (inactive)

Compound: Cc1c(NC(=O)c2coc(=O)c(Br)c2)c(=O)n(-c2ccccc2)n1C
- viability [1]: 85%
- Her2 level [2]: 27.5% (active)
- viability [3]: 85% (inactive)
- viability [4]: 72.9% (inactive)
- viability [5]: 1.47% (active)
- differential viability (reversal) ([6]; H69AR cells + 2 uM doxorubicin): -0.165% (inactive)
- viability [6, 9]: 1.64%
- viability [6, 10]: 1.47%
- inhibition [7]: -4.55% (inactive)
- inhibition [8]: -4.92% (inactive)

Compound: O=C(O)CCC(=O)Nc1nc(-c2ccccc2)cs1
- viability [1]: 92%
- Her2 level [2]: 84.5% (inactive)
- viability [3]: 92% (inactive)
- viability [4]: 98.5% (inactive)
- viability [5]: 91.3% (inactive)
- differential viability (reversal) ([6]; H69AR cells + 2 uM doxorubicin): -4.88% (inactive)
- viability [6, 9]: 96.1%
- viability [6, 10]: 91.3%
- inhibition [7]: -6.4% (inactive)
- inhibition [8]: -1.48% (inactive)
